Laboratory results published in ChEMBL document CHEMBL4190389, “Synthesis and activity of di- or trisubstituted N-(phenoxyalkyl)- or N-{2-[2-(phenoxy)ethoxy]ethyl}piperazine derivatives on the central nervous system” (Bioorg Med Chem Lett, 2018).
Activity calls are given as the source filed them. The rule behind the calls is not given here.

Tests used:
[1] = target: T1, D(2) dopamine receptor (Homo sapiens, UniProt P14416); assay: Agonist activity at human D2 receptor expressed in CHO-K1 cells co-expressing Galphaqi5 assessed as increase apomorphine-induced calcium mobilization measured for 30 secs by aequorin-derived luminescence assay relative to apomorphine; assay type: functional, cell-based
[2] = target: T2, Alpha-1A adrenergic receptor (Homo sapiens) (UniProt P35348); assay: Displacement of [3H]prazosin from recombinant human alpha1 adrenoceptor expressed in CHO cell membranes at 10^-5 M after 30 mins by liquid scintillation counting method
T2 sequence (whole entry): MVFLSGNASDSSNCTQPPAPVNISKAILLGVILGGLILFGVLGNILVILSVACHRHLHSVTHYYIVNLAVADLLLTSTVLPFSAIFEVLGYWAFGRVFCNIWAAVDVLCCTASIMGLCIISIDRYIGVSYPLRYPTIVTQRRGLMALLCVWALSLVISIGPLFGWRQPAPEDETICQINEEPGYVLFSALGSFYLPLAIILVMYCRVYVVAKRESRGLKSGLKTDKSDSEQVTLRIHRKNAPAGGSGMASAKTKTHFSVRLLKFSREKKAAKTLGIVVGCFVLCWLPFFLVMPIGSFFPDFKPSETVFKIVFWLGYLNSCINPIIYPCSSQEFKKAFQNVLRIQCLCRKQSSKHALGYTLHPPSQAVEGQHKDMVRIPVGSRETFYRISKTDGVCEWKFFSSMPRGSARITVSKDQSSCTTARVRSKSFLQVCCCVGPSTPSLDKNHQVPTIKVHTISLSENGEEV

[3] = system: Mus musculus; assay: Anxiolytic-like activity in Albino Swiss CD-1 mouse assessed as increase in number of punished crossings at 10 mg/kg, ip administered for 30 mins prior to test measured for 1 min by four-plate test; assay type: functional, organism-based
Method in brief: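 Four-plate test in mice, i.p., 30 min before test; vehicle 0.9% NaCl; doses 1.25–10 mg/kg; number of punished crossings counted; mean ± SEM, n = 8–10 mice per group; ANOVA F statistics.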

[4] = target: T3, 5-hydroxytryptamine receptor 1A (Homo sapiens) (UniProt P08908); assay: Displacement of [3H]8-OH-DPAT from recombinant human 5-HT1A receptor expressed in HEK293 cell membranes at 10^-5 M after 60 mins by liquid scintillation counting method
T3 sequence (whole entry): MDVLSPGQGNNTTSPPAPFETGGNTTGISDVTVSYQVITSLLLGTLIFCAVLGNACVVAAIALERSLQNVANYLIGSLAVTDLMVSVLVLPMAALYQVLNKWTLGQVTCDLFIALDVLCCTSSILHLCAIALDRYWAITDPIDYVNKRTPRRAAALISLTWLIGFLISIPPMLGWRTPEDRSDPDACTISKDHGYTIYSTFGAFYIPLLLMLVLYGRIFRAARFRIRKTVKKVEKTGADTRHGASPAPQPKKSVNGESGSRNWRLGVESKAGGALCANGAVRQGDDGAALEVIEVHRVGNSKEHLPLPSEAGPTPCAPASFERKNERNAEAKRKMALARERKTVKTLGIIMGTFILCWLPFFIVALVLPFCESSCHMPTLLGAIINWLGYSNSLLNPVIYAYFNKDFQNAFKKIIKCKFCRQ

[5] = system: Mus musculus; assay: Toxicity in Albino Swiss CD-1 mouse assessed as effect on locomotory activity at 5 to 10 mg/kg, ip administered for 30 mins prior to test measured for 1 min; assay type: organism-based; settings: in vivo
Method in brief: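 Mice dosed i.p. 30 min before test; vehicle groups received 0.9% NaCl. Spontaneous locomotion scored as number of crossings during a 1-min session. Each dose compared with its own vehicle group by Student t-test; mean ± SEM, n = 8–10 mice per group.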

[6] = target: T4, 5-hydroxytryptamine receptor 7 (Homo sapiens, UniProt P34969); assay: Displacement of [3H]LSD from recombinant human 5-HT7 receptor expressed in CHO cell membranes at 10^-5 M after 60 mins by liquid scintillation counting method
[7] = target: T1, D(2) dopamine receptor; assay: Displacement of [3H]methylspiperonee from recombinant human D2 receptor expressed in HEK293 cell membranes at 10^-5 M after 60 mins by liquid scintillation counting method
[8] = system: Mus musculus; assay: Antidepressant-like activity in Albino Swiss CD-1 mouse assessed as immobility time at 20 mg/kg, ip administered 30 mins prior to test measured for last 4 mins of 6 mins observation by forced swim test (reference value: 153.9 to 201.9 secs); assay type: functional
[9] = target: 5-hydroxytryptamine receptor 2A (Homo sapiens, UniProt P28223); assay: biochemical; assay type: cell-based, HEK293;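 also: radioligand displacement of [3H]ketanserin binding at human 5-HT2A receptor in membranes from HEK293 cells, 60 min incubation, read by liquid scintillation counting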
[10] = system: Mus musculus; assay: Antidepressant-like activity in Albino Swiss CD-1 mouse assessed as immobility time at 5 mg/kg, ip administered 30 mins prior to test measured for last 4 mins of 6 mins observation by forced swim test (reference value: 153.9 to 201.9 secs); assay type: functional
[11] = target: 5-hydroxytryptamine receptor 6 (Homo sapiens, UniProt P50406); assay: Displacement of [3H]LSD from recombinant human 5-HT6 receptor expressed in CHO cells cell membranes after 60 mins by liquid scintillation counting method
[12] = system: Mus musculus; assay: Antidepressant-like activity in Albino Swiss CD-1 mouse assessed as immobility time at 10 mg/kg, ip administered 30 mins prior to test measured for last 4 mins of 6 mins observation by forced swim test (reference value: 153.9 to 201.9 secs); assay type: functional
[13] = target: T4, 5-hydroxytryptamine receptor 7; assay: biochemical; assay type: cell-based, CHO
[14] = target: T3, 5-hydroxytryptamine receptor 1A (Homo sapiens); assay: (§1) Antagonist activity at human 5-HT1A receptor expressed in CHO-K1 cells co-expressing Galpha16 assessed as decrease in serotonin calcium mobilization preincubated for 25 mins followed by serotonin challenge measured for 30 secs by aequorin-derived luminescence assay; assay type: functional, cell-based
[15] = target: T5, 5-hydroxytryptamine receptor 1A (Homo sapiens, UniProt P08908); assay: as §1; assay type: functional, cell-based
T5 sequence (P08908 whole entry): T3 sequence (whole entry)

[16] = target: T3, 5-hydroxytryptamine receptor 1A (Homo sapiens); assay: Agonist activity at human 5-HT1A receptor expressed in CHO-K1 cells co-expressing Galpha16 assessed as increase in calcium mobilization measured for 30 secs by aequorin-derived luminescence assay relative to serotonin; assay type: functional, cell-based
[17] = target: T3, 5-hydroxytryptamine receptor 1A (Homo sapiens); assay: Antagonist activity at human 5-HT1A receptor expressed in CHO-K1 cells co-expressing Galpha16 assessed as decrease in serotonin-induced calcium mobilization preincubated for 25 mins followed by serotonin challenge measured for 30 secs by aequorin-derived luminescence assay relative to control; assay type: functional, cell-based
[18] = system: Mus musculus; assay: Anxiolytic-like activity in Albino Swiss CD-1 mouse assessed as increase in number of punished crossings at 1.25 mg/kg, ip administered for 30 mins prior to test measured for 1 min by four-plate test; assay type: functional, organism-based
Method in brief: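 Four-plate test in mice; compounds or clorazepate given i.p. 30 min before testing, vehicle 0.9% NaCl; read-out was number of punished crossings; mean ± SEM, n = 8–10 mice per group; doses compared with one-way statistics (F) against vehicle.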

T1 sequence (P14416 whole entry): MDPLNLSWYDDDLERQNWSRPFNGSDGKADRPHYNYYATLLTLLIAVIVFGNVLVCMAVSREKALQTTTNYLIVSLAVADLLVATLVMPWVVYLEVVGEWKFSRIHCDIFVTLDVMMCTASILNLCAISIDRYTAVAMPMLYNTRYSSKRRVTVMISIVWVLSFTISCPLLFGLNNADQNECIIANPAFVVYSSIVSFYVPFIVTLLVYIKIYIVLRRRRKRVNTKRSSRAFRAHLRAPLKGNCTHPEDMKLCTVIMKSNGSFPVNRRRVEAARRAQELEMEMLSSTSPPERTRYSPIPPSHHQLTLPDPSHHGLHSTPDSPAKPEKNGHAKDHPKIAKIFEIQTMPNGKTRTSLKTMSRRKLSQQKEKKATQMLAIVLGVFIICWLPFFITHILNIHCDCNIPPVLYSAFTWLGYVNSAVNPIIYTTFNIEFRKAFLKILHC
Chain of 5-hydroxytryptamine receptor 6 (P50406 whole entry): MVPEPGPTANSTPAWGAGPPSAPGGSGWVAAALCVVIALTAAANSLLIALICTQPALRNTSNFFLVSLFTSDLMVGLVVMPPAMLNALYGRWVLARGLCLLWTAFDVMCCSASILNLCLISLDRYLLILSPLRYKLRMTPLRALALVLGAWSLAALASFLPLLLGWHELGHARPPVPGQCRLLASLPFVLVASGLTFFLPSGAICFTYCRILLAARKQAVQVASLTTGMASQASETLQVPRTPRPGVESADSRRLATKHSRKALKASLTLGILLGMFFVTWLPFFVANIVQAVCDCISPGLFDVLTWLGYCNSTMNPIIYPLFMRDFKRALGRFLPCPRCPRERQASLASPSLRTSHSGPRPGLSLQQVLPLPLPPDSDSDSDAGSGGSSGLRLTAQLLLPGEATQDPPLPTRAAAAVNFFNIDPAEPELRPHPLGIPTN
Chain of 5-hydroxytryptamine receptor 2A (P28223 whole entry): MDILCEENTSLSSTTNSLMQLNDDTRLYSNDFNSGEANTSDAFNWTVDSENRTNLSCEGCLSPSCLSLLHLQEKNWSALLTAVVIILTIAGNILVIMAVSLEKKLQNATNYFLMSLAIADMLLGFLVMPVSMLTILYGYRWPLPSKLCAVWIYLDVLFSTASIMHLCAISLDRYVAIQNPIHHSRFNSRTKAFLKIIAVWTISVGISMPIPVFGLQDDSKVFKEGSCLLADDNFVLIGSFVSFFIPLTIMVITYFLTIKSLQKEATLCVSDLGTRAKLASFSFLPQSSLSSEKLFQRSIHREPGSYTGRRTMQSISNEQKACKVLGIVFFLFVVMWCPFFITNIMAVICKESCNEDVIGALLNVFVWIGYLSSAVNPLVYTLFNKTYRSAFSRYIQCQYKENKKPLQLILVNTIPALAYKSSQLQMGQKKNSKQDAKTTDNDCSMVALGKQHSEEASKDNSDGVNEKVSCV
T4 sequence (P34969 whole entry): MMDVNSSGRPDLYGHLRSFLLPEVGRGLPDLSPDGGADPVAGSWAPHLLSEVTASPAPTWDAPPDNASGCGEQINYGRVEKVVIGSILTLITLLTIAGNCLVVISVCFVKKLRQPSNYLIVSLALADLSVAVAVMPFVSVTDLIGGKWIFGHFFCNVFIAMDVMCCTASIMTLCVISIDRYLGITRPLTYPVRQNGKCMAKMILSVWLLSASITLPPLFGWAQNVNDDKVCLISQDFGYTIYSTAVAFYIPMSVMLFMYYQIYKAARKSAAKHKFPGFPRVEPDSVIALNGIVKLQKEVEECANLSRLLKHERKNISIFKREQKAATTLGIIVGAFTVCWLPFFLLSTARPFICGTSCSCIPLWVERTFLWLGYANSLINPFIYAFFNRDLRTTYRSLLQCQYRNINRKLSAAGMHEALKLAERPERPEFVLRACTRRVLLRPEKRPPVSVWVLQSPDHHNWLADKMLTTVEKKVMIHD

Row | Compound | inhibition [2] | Activity [3] | inhibition [4] | Activity [5] | inhibition [7] | Time [8] [s] | Ki [9] [nM] | Time [10] [s] | Ki [11] [nM] | Time [12] [s] | also measured
1 | CN(C)CCCN1c2ccccc2Sc2ccc(Cl)cc21 | – | – | – | – | – | – | – | – | – | – | Emax [1]: 5%
2 | Cc1cc(C)c(OCCOCCN2CCN(CCO)CC2)c(C)c1.Cl.Cl | inactive | Active | inactive | Non-Toxic | inactive | 197.3 | > 5000 | 182.6 | > 5000 | 198.1 | inhibition [6]: inactive
3 | Cc1cc(C)c(OCCOCCN2CCN(Cc3ccccc3)CC2)c(C)c1.Cl.Cl | inactive | Active | inactive | Non-Toxic | inactive | 157.5 | 498 | 176.5 | > 5000 | 182.4 | Ki [13]: 3160 nM
4 | COc1ccccc1N1CCN(C[C@@H](C(=O)NC(C)(C)C)c2ccccc2)CC1 | – | – | – | – | – | – | – | – | – | – | Kb [14]: 6.6 nM; IC50 [15]: 16.9 nM; Emax [16]: 1%; Emax [17]: 0%
5 | O=C(O)C1N=C(c2ccccc2)c2cc(Cl)ccc2NC1=O (stereo not drawn) | – | – | – | – | – | – | – | – | – | – | Activity [18]: Active
